Assay results as given in ChEMBL document CHEMBL3352186, “Modification and biological evaluation of thiazole derivatives as novel inhibitors of metastatic cancer cell migration and invasion” (J Med Chem, 2014).
Calls of active or inactive are those of the source. The calls are words filed in the database; no cut-off is given here.

What was measured:
MDA-MB-231 [1] = assay: Antimigratory activity in human MDA-MB-231 cells after 24 hrs using transwell system by light microscopy; assay type: functional, cell-based; conditions: MDA-MB-231, 24 h
How it was run: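 Transwell chambers: 2.5×10^4 cells in serum-free, phenol red-free medium in the upper chamber, with DMEM + 5% FBS below as chemoattractant. Compounds at 10^-8, 10^-7, 10^-6 and 10^-5 M, with 0.1% DMSO vehicle, for 24 h. Membranes were scrubbed, formalin-fixed, methanol-permeabilized and stained with 0.1% crystal violet. Migrated cells were counted by light microscopy per 100× field as % of vehicle. IC50 is the concentration giving 50% migration inhibition.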

MDA-MB-231 [2] = assay: Cytotoxicity against human MDA-MB-231 cells assessed as survival at 1 uM after 5 days; assay type: functional; conditions: MDA-MB-231, 120 h, read-out: Survival
MDA-MB-231 [3] = assay: Antiinvasive activity in human MDA-MB-231 cells at 10 uM after 24 hrs by matrigel assay; assay type: functional; conditions: MDA-MB-231, 24 h
How it was run: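 Cells serum-starved 24 h, trypsinized and resuspended in medium with DMSO or compound; 2.5×10^4 cells/well seeded on Matrigel-coated inserts. Bottom well held 10% FBS medium with DMSO or 10 μM compound. After 24 h, non-invaded cells were scrubbed off and invaded cells fixed (4% formaldehyde, 10 min, RT), stained with 0.04% crystal violet and counted at 100× in five random fields. Result is % invasion relative to DMSO.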

Chorioallantoic membrane = assay: Antiangiogenic activity in chicken egg embryo assessed as inhibition of bFGF/VEGF-induced angiogenesis in chorioallantoic membrane after 3 days; assay type: functional; conditions: Gallus gallus
How it was run: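 Fertilized chick embryos were incubated at 37.5 °C for 3 days, removed from the shell, and kept 7 further days. Each compound was added to a collagen plug containing bFGF (10 ng/plug) plus VEGF (30 ng/plug) and placed on the CAM of 10-day embryos for 3 days. PBS was the negative control. Plugs were imaged and scored masked on a 0–3 angiogenesis scale, reported as mean ± SEM, and analysed by one-way ANOVA with Dunnett's test.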

HeLa (Homo sapiens) = assay: Induction of disorganization of actin filaments in human HeLa cells assessed as decrease in F-actin staining intensity near cell membrane at 10^-6 M by phalloidin staining
MDA-MB-231 [4] = assay: Antimigratory activity in human MDA-MB-231 cells over-expressed with fascin assessed as inhibition of cell migration at 10 uM after 24 hrs by Transwell assay

| SMILES | IC50 (MDA-MB-231 [1]) | viability at 1 µM (MDA-MB-231 [2]) | inhibition at 10 µM (MDA-MB-231 [3]) | inhibition (Chorioallantoic membrane) | Activity (HeLa (Homo sapiens)) | inhibition (MDA-MB-231 [4]) |
| --- | --- | --- | --- | --- | --- | --- |
| C#CCn1c(-c2ccc(C)cc2C)cs/c1=N\C(=O)c1ccccc1 | 3.89 µM | 70.2% | – | – | – | – |
| Cc1ccc(-c2cn(C)/c(=N/C(=O)c3ccccc3)s2)cc1 | > 25 µM | 113% | – | – | – | – |
| Cc1sc(NC(=O)c2ccccc2)nc1-c1ccc(F)cc1 | 9.1 µM | 53.7% | – | – | – | – |
| COc1cccc(C(=O)N(C)c2nc(-c3cc(OC)c(OC)c(OC)c3)cs2)c1 | 0.646 µM | 88.9% | – | – | – | – |
| COc1cc(-c2csc(NC(=O)c3cccc(OC)c3OC)n2)cc(OC)c1OC | 15 µM | 90.1% | – | – | – | – |
| Cn1c(-c2ccc(Br)cc2)cs/c1=N\C(=O)c1ccccc1 | 0.125 µM | 59.3% | – | – | – | – |
| CCCn1c(-c2ccccc2)cs/c1=N\C(=O)c1ccccc1 | 0.657 µM | 100% | – | – | – | – |
| O=C(Nc1nc(-c2ccc(Br)cc2)cs1)c1ccccc1 | 9.5 µM | 82.2% | – | – | – | – |
| Cn1c(-c2cc(C(F)(F)F)cc(C(F)(F)F)c2)cs/c1=N\C(=O)c1ccccc1 | 0.0961 µM | 79.8% | – | – | – | – |
| COc1ccc(C(=O)N(C)c2nc(-c3cc(OC)c(OC)c(OC)c3)cs2)cc1 | 0.312 µM | 100% | – | – | – | – |
| COc1ccc(C(=O)/N=c2\scc(-c3cc(OC)c(OC)c(OC)c3)n2C)cc1 | 8.04 µM | 106% | – | – | – | – |
| CCCCCCCCCCCCn1c(-c2ccc(C)cc2C)cs/c1=N\C(=O)c1ccccc1 | 0.024 µM | 110% | > 50% | Active | Active | – |
| COc1ccc(C(=O)N(C)c2nc(-c3cc(OC)c(OC)c(OC)c3)cs2)c(OC)c1 | 5.04 µM | 119% | – | – | – | – |
| CN(C(=O)c1ccccc1)c1nc(-c2ccccc2Cl)cs1 | 0.0416 µM | 88.9% | – | – | – | – |
| COc1cccc(C(=O)/N=c2\scc(-c3cc(OC)c(OC)c(OC)c3)n2C)c1 | > 50 µM | 104% | – | – | – | – |
| Cc1s/c(=N\C(=O)c2ccccc2)n(C)c1-c1ccccc1 | 0.197 µM | 68.4% | – | – | – | – |
| CCCCn1c(-c2ccc(C)cc2C)cs/c1=N\C(=O)c1ccccc1 | 0.196 µM | 70.4% | – | – | – | – |
| CN(C(=O)c1ccccc1)c1nc(-c2ccc(Br)cc2)cs1 | 0.317 µM | 65.4% | – | – | – | – |
| C=CCn1c(-c2ccccc2)cs/c1=N\C(=O)c1ccccc1 | 1.2 µM | 64.8% | – | – | – | – |
| Cn1c(C2CC2)cs/c1=N\C(=O)c1ccccc1 | 0.104 µM | 90.7% | – | – | – | – |
| Cn1c(-c2ccccc2Cl)cs/c1=N\C(=O)c1ccccc1 | 0.268 µM | 72.2% | – | – | – | – |
| C=CCn1c(-c2ccc(C)cc2C)cs/c1=N\C(=O)c1ccccc1 | 0.456 µM | 115% | – | – | – | – |

| SMILES | IC50 (MDA-MB-231 [1]) | viability at 1 µM (MDA-MB-231 [2]) | inhibition at 10 µM (MDA-MB-231 [3]) | inhibition (Chorioallantoic membrane) | Activity (HeLa (Homo sapiens)) | inhibition (MDA-MB-231 [4]) |
| --- | --- | --- | --- | --- | --- | --- |
| COc1ccc(C(=O)Nc2nc(-c3cc(OC)c(OC)c(OC)c3)cs2)cc1OC | > 25 µM | 87.3% | – | – | – | – |
| COc1cc(-c2cs/c(=N\C(=O)c3ccc(Cl)cc3)n2C)cc(OC)c1OC | 0.758 µM | 77.6% | – | – | – | – |
| COc1cccc(C(=O)Nc2nc(-c3cc(OC)c(OC)c(OC)c3)cs2)c1 | 14 µM | 92.6% | – | – | – | – |
| COc1cc(C(=O)/N=c2\scc(-c3cc(OC)c(OC)c(OC)c3)n2C)cc(OC)c1OC | 1.96 µM | 81.5% | – | – | – | – |
| COc1cc(C(=O)N(C)c2nc(-c3cc(OC)c(OC)c(OC)c3)cs2)cc(OC)c1OC | 0.47 µM | 115% | – | – | – | – |
| Cc1ccc(-c2cs/c(=N\C(=O)c3ccccc3)n2C)c(C)c1 | 0.218 µM | 101% | > 50% | – | – | – |
| Cc1ccc(-c2cnc(N(C)C(=O)c3ccccc3)s2)cc1 | 1.09 µM | 59.3% | – | – | – | – |
| O=C(Nc1nc(-c2ccccc2Cl)cs1)c1ccccc1 | 15 µM | 102% | – | – | – | – |
| Cc1ccc(-c2cnc(NC(=O)c3ccccc3)s2)cc1 | 0.308 µM | 55.6% | – | – | – | – |
| COc1ccccc1C(=O)Nc1nc(-c2cc(OC)c(OC)c(OC)c2)cs1 | 8.5 µM | 104% | – | – | – | – |
| CCn1c(-c2ccc(C)cc2C)cs/c1=N\C(=O)c1ccccc1 | 1.95 µM | 142% | > 50% | – | – | – |
| COc1cc(-c2cs/c(=N\C(=O)c3ccccc3)n2C)cc(OC)c1OC | 1.07 µM | 88.4% | – | – | – | – |
| COc1ccc(C(=O)Nc2nc(-c3cc(OC)c(OC)c(OC)c3)cs2)c(OC)c1 | > 50 µM | 93.8% | – | – | – | – |
| COc1cc(-c2csc(NC(=O)c3ccccc3)n2)cc(OC)c1OC | > 50 µM | 95% | – | – | – | – |
| CCCn1c(-c2ccc(C)cc2C)cs/c1=N\C(=O)c1ccccc1 | 0.292 µM | 85% | – | – | – | – |
| Cn1c(-c2cccc(Br)c2)cs/c1=N\C(=O)c1ccccc1 | 0.302 µM | 94.4% | – | – | – | – |
| O=C(Nc1nc(-c2cccc(Cl)c2)cs1)c1ccccc1 | 0.123 µM | 71.4% | – | – | – | – |
| CN(C(=O)c1ccccc1)c1nc(-c2cccc(Br)c2)cs1 | 0.437 µM | 104% | – | – | – | – |
| C#CCn1c(-c2ccccc2)cs/c1=N\C(=O)c1ccccc1 | 2.78 µM | 63% | – | – | – | – |
| Cc1cs/c(=N\C(=O)c2ccccc2)n1C | 15 µM | 103% | – | – | – | – |
| CCn1c(-c2ccccc2)cs/c1=N\C(=O)c1ccccc1 | 0.0515 µM | 68.5% | – | – | – | – |
| COc1cc(-c2csc(N(C)C(=O)c3ccccc3)n2)cc(OC)c1OC | 10 µM | 96.4% | – | – | – | – |

| SMILES | IC50 (MDA-MB-231 [1]) | viability at 1 µM (MDA-MB-231 [2]) | inhibition at 10 µM (MDA-MB-231 [3]) | inhibition (Chorioallantoic membrane) | Activity (HeLa (Homo sapiens)) | inhibition (MDA-MB-231 [4]) |
| --- | --- | --- | --- | --- | --- | --- |
| Cc1s/c(=N\C(=O)c2ccccc2)n(C)c1-c1ccc(F)cc1 | 0.847 µM | 83.8% | – | – | – | – |
| O=C(Nc1nc(-c2cc(C(F)(F)F)cc(C(F)(F)F)c2)cs1)c1ccccc1 | 0.336 µM | 85.8% | – | – | – | – |
| Cn1c(-c2cccc(Cl)c2)cs/c1=N\C(=O)c1ccccc1 | 0.367 µM | 35.2% | – | – | – | – |
| O=C(Nc1nc(-c2cccc(Br)c2)cs1)c1ccccc1 | 10 µM | 78% | – | – | – | – |
| COc1ccc(C(=O)N(C)c2nc(-c3cc(OC)c(OC)c(OC)c3)cs2)cc1OC | > 25 µM | 102% | – | – | – | – |
| Cc1csc(NC(=O)c2ccccc2)n1 | 12 µM | 103% | – | – | – | – |
| COc1cc(C(=O)Nc2nc(-c3cc(OC)c(OC)c(OC)c3)cs2)cc(OC)c1OC | 1.03 µM | 77.6% | – | – | – | – |
| COc1ccccc1C(=O)N(C)c1nc(-c2cc(OC)c(OC)c(OC)c2)cs1 | > 25 µM | 109% | – | – | – | – |
| Cc1sc(NC(=O)c2ccccc2)nc1-c1ccccc1 | > 25 µM | 99% | – | – | – | – |
| Cc1sc(N(C)C(=O)c2ccccc2)nc1-c1ccc(F)cc1 | 1.62 µM | 108% | – | – | – | – |
| Cc1ccc(-c2csc(NS(=O)(=O)c3ccccc3)n2)c(C)c1 | 11 µM | 137% | – | – | – | – |
| COc1cc(-c2csc(NC(=O)c3ccc(Cl)cc3)n2)cc(OC)c1OC | > 25 µM | 85.6% | – | – | – | – |
| CCCN(C(=O)c1ccccc1)c1nc(-c2ccccc2)cs1 | 0.077 µM | 116% | > 50% | – | Active | – |
| CCCCCCn1c(-c2ccc(C)cc2C)cs/c1=N\C(=O)c1ccccc1 | 0.045 µM | 90% | > 50% | Active | Active | inactive |
| COc1cc(-c2csc(N(C)C(=O)c3cccc(OC)c3OC)n2)cc(OC)c1OC | 0.108 µM | 118% | – | – | – | – |
| CCN(C(=O)c1ccccc1)c1nc(-c2ccccc2)cs1 | 0.533 µM | 129% | – | – | – | – |
| Cc1ccc(-c2cs/c(=N\S(=O)(=O)c3ccccc3)n2C)c(C)c1 | 1.46 µM | 92.4% | – | – | – | – |
| COc1ccc(C(=O)Nc2nc(-c3cc(OC)c(OC)c(OC)c3)cs2)cc1 | > 25 µM | 93.8% | – | – | – | – |
| C#CCN(C(=O)c1ccccc1)c1nc(-c2ccc(C)cc2C)cs1 | 0.321 µM | 106% | – | – | – | – |
| Cc1ccc(-c2csc(N(C)S(=O)(=O)c3ccccc3)n2)c(C)c1 | > 25 µM | 117% | – | – | – | – |
